Activity calls are given as the source filed them.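 How the source made its calls, unless noted: active means fluorescence slope higher than the sample average by over 3 SD (cut at about -0.22 in these data, passing the limit was not always enough); inactive means the rest.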
Key:
[1] = inhibitors of TNFa-induced NFkB p65 translocation, primary screen, imaging, HUVEC, MLSMR starter and 10KST1 sets (AID 438;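 active means inhibition above 20% together with a positive visual image hit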;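 further: compound added about 3h40 before a 20 min TNFalpha stimulation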;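 on inhibition: signal is the nuclear over cytoplasmic p65 intensity ratio per well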); conditions: HUVEC TNFa-induced p65 nuclear translocation; cell count: measured here: nuclei count (cytotoxicity indicator), at 2.08 µM; inhibition: at 2 µM, stronger effect = higher value, 0% TNFa-plus-vehicle, 100% no-TNFa wells
[2] = reduction of polyQ htt aggregates in cells – imaging, exon1htt(103Q)mCFP cells, high-content imaging, primary screen (AID 483;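 active means visual image review flags a hit and inhibition of aggregation exceeds 20%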;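 further: compound exposure lasted 3 days before fixation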;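 on nuclei count: percent of the per-plate median nuclei count of sample wells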); conditions: exon1htt(103Q)mCFP cell line, aggregate imaging, at 2 µM; inhibition of aggregation: stronger effect = higher value; nuclei count: measured here: cell count, toxicity
[3] = endothelial E-selectin expression blockers – imaging, HUVEC, immunofluorescence, MLSMR starter and 10KST1 sets, primary screen (AID 487;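 active means visually confirmed hit in the image check and inhibition above 20%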;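 on inhibition: signal is fraction of cell area covered by stained E-selectin grains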;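 on nuclei count: 100% = median nuclei count of all wells on the same plate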); conditions: HUVEC TNFalpha-induced E-selectin immunofluorescence imaging, at 2 µM; inhibition: stronger effect = higher value; nuclei count: measured here: cell number, toxicity
[4] = target: Voltage-gated potassium channel subunit beta-2 (Rattus norvegicus) (UniProt P62483); assay: inhibitors of rat Kvbeta2 reductase activity – biochemical, NADPH fluorescence, primary screen (AID 622); conditions: recombinant KvBeta, 4-cyanobenzaldehyde reduction, at 10 µM, stronger effect = higher value;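 further: slope of raw intensity against log time taken from 70 to 1610 s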
Sequence of Voltage-gated potassium channel subunit beta-2 (Rattus norvegicus) (P62483 whole entry, looked up): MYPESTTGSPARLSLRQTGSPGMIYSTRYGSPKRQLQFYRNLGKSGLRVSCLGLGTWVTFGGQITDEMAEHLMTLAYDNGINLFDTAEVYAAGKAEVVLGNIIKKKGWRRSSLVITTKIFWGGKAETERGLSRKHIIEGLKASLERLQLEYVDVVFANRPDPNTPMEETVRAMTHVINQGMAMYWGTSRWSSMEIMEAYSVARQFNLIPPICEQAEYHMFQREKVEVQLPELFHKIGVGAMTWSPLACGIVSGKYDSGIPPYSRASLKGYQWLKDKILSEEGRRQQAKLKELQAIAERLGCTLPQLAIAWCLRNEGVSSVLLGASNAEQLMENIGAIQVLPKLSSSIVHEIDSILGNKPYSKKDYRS

[5] = target: Voltage-gated potassium channel subunit beta-2 (Rattus norvegicus) (UniProt P62483); assay: enhancers of rat Kvbeta2 NADPH turnover – biochemical, NADPH fluorescence, primary screen (AID 623;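 active means NADPH fluorescence slope more negative than the mean of all samples by about 3 SD, 99.7% confidence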;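 further: fluorescence intensity change per second fitted from 20 to 320 s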); conditions: Recombinant KvBeta, NADPH fluorescence decrease slope, 10 min; at 10 µM; stronger effect = lower value
[6] = target: Muscarinic acetylcholine receptor M4 (Homo sapiens) (UniProt P08173); assay: M4-linked GIRK flux change, two-sided – cell-based, HEK293 M4/GIRK, thallium flux, BTC-AM, M4 allosteric agonist project, primary screen (AID 625;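 active means fluorescence slope after compound addition differing from the mean of all tested samples at 99.7% confidence, mostly higher but some lower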;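 further: thallium influx through GIRK channels coupled to M4 in HEK293 cells with BTC-AM dye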); conditions: at 10 µM, actives lie on both sides
Sequence of Muscarinic acetylcholine receptor M4 (Homo sapiens) (P08173 whole entry, looked up): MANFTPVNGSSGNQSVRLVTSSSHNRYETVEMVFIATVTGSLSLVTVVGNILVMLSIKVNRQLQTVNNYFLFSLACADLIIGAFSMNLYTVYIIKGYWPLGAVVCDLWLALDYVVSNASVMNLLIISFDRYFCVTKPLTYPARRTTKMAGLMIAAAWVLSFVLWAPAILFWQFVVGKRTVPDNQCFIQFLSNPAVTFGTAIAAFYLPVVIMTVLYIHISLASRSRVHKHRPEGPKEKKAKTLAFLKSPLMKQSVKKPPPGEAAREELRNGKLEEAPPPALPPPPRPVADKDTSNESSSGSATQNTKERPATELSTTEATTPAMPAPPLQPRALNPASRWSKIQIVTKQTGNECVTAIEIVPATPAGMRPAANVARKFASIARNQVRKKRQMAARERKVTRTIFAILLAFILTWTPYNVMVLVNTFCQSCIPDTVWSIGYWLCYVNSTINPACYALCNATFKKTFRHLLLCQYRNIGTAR
Procedure, shortened: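 System: HEK293 cells with M4 receptor and GIRK channels | Incubation: Cells overnight at 37 °C, BTC-AM loading 1 h, reads 2 min total | Technique: Kinetic BTC-AM fluorescence sampled at 1 Hz, 10 s pre-addition baseline | Measure: Post-addition slope, 15–24 s, of baseline-normalized fluorescence | Control set: Carbachol positive, DMSO negative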

[7] = blockers of RIG-like receptor reporter activation – cell-based, Sendai virus stimulus, luciferase, 10K MLSCN set, TLR/RLR signaling modifier project, primary screen (AID 602276;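 active means inhibition at or above 50% at 10 µM; inactive means inhibition below 50%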;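 further: firefly luciferase from ISG56 promoter only with Renilla not read in this screen; 0% = Sendai virus plus DMSO and 100% = medium plus DMSO without virus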); conditions: HEK293 RL24 IRF3 luciferase reporter, at 10 µM, stronger effect = higher value
[8] = TLR3 IRF3 reporter activation blockers – cell-based, poly I:C stimulus, luciferase, 10K MLSCN set, primary screen (AID 602277;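 active means inhibition of the reporter signal at or above 50%; inactive means inhibition below 50%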); conditions: HEK293-TLR3 RL24 IRF3 luciferase reporter, at 10 µM, stronger effect = higher value

Row | Structure (SMILES) | cell count [1] | inhibition [1] | inhibition of aggregation [2] | nuclei count [2] [%] | inhibition [3] | nuclei count [3] [%] | fluorescence slope [4] | NADPH fluorescence slope [5] | fluorescence slope [6] | inhibition [7] | inhibition [8]
1 | O=C(c1ccco1)N1CCN(c2c(-c3ccccc3)c3cc(Cl)ccc3[nH]c2=O)CC1 | 603 | 2.1% (inactive) | -2.2% (inactive) | 119 | -72.2% (inactive) | 118 | -0.456 (inactive) | 2.5e-05 (inactive) | 0.00537 (inactive) | 24.2% (inactive) | 25.7% (inactive)
2 | CCOC(=O)c1sc2ncn(/N=C/N(C)C)c(=O)c2c1C | 415 | -2.7% (inactive) | 40.3% (active) | 72.6 | 20.9% (inactive) | 85.9 | -0.385 (inactive) | 6.4e-06 (inactive) | 0.00524 (inactive) | 5.64% (inactive) | 6.76% (inactive)
3 | COC(=O)c1[nH]c2c(c1C)C(=O)CC(c1cccs1)C2 (stereo not drawn) | 315 | 4.5% (inactive) | -123% (inactive) | 2 | -126% (inactive) | 134 | -0.473 (inactive) | -2.2e-05 (inactive) | 0.00476 (inactive) | 34.9% (inactive) | 79.5% (active)
4 | Clc1ccccc1-c1nnc2sc(-c3ccccn3)nn12 | 420 | -4.1% (inactive) | 24.3% (inactive) | 84.8 | -102% (inactive) | 118 | -0.447 (inactive) | -6.3e-05 (inactive) | 0.00382 (inactive) | 14.6% (inactive) | 14.1% (inactive)
5 | COCCCNC(=O)CC(NS(=O)(=O)c1ccc(Cl)cc1)c1ccco1 (stereo not drawn) | 402 | 0.3% (inactive) | -20.4% (inactive) | 112 | -62.8% (inactive) | 121 | -0.541 (inactive) | -4.5e-05 (inactive) | 0.00644 (inactive) | 11.7% (inactive) | 20.4% (inactive)
6 | Cc1cc(C2C(C#N)=C(N)SC(N)=C2C#N)c(C)s1 | 755 | -5% (inactive) | -30.7% (inactive) | 102 | -27.1% (inactive) | 130 | -0.573 (inactive) | -8.5e-05 (inactive) | 0.00245 (inactive) | 8.05% (inactive) | 20.2% (inactive)
7 | Cc1ccc(C2C(C#N)=C(N)Oc3cc4c(cc32)OCO4)cc1 (stereo not drawn) | 373 | -5.8% (inactive) | 32.6% (inactive) | 69.9 | 22.1% (inactive) | 104 | -0.541 (inactive) | -3.6e-05 (inactive) | 0.00467 (inactive) | 24.6% (inactive) | 45.5% (inactive)
8 | CCn1c(=O)cc(SCC(=O)Nc2ccc3c(c2)OCO3)c2ccccc21 | 368 | 3.1% (inactive) | 1.5% (inactive) | 97.6 | -7.2% (inactive) | 115 | -0.432 (inactive) | 4e-05 (inactive) | 0.00544 (inactive) | -16.8% (inactive) | -13.5% (inactive)
9 | CCn1c(C(=O)N2CCCC(C(=O)O)C2)cc2sccc21 (stereo not drawn) | 335 | 26.3% (active) | -57.1% (inactive) | 115 | -32.2% (inactive) | 115 | -0.485 (inactive) | 8.2e-05 (inactive) | 0.00595 (inactive) | -2.79% (inactive) | -4.5% (inactive)
10 | Cc1ccc(-c2nnn(CC(=O)N(CC(=O)NCC3CCCO3)c3ccccc3)n2)o1 (stereo not drawn) | 618 | -3.6% (inactive) | -12.2% (inactive) | 85.7 | -161% (inactive) | 106 | -0.584 (inactive) | -1.6e-05 (inactive) | 0.00876 (inactive) | 1.41% (inactive) | 5.51% (inactive)
11 | COC(=O)CCCCCNc1ccc(C(=O)OC)cc1N | 292 | 7.7% (inactive) | 12.1% (inactive) | 92.9 | -71.5% (inactive) | 122 | -0.341 (inactive) | -6.2e-05 (inactive) | 0.00505 (inactive) | 6.15% (inactive) | 18.3% (inactive)
12 | O=C(CN1C(=O)c2cccc3cccc1c23)NCC1CCCO1 (stereo not drawn) | 356 | 20.1% (inactive) | 13.2% (inactive) | 79.5 | -58% (inactive) | 102 | -0.433 (inactive) | -4.9e-05 (inactive) | 0.00404 (inactive) | -5.13% (inactive) | -11.1% (inactive)
13 | Cc1cccc(-n2ncc(C#N)c2N)c1 | 644 | -3% (inactive) | 11.6% (inactive) | 97 | -44.1% (inactive) | 144 | -0.482 (inactive) | -2.8e-06 (inactive) | 0.00451 (inactive) | 18% (inactive) | 12.7% (inactive)
14 | Cc1ccc(S(=O)(=O)N(C)CC(=O)NC2CCCC2)cc1 | 226 | 10.1% (inactive) | 1.1% (inactive) | 90.7 | -98.8% (inactive) | 148 | -0.453 (inactive) | -2.6e-05 (inactive) | 0.00453 (inactive) | 10.5% (inactive) | 29.4% (inactive)
15 | O=C(COc1ccccc1)NCCSCc1ccco1 | 599 | -59.2% (inactive) | -13.8% (inactive) | 115 | -71.2% (inactive) | 116 | -0.271 (inactive) | -2e-05 (inactive) | 0.00726 (inactive) | -1.72% (inactive) | -10.5% (inactive)
16 | Cc1cnc(C(=O)Nc2ccc(-n3cnnn3)cc2)cn1 | 508 | -16.7% (inactive) | -8.7% (inactive) | 95.2 | 15.8% (inactive) | 95.7 | -0.513 (inactive) | -5.9e-05 (inactive) | 0.00454 (inactive) | 10.3% (inactive) | -4.35% (inactive)
17 | CCOC(=O)c1ccc(NC(=O)CCc2nc(-c3ccc(C)cc3)no2)cc1 | 368 | 0.7% (inactive) | 21.5% (inactive) | 103 | -32.9% (inactive) | 116 | -0.556 (inactive) | -2.2e-05 (inactive) | 0.0041 (inactive) | 11.4% (inactive) | -5.93% (inactive)
18 | Cc1ccc(C(=O)Nc2nc3c(s2)CCCC3)o1 | 341 | -4% (inactive) | -8.3% (inactive) | 101 | -96.9% (inactive) | 120 | -0.561 (inactive) | -4.4e-05 (inactive) | 0.00262 (inactive) | -30.4% (inactive) | -89.5% (inactive)
19 | O=C(CP(=O)(CO)CO)c1ccc(Cl)cc1 | 863 | -2.9% (inactive) | 18.9% (inactive) | 119 | 2.9% (inactive) | 126 | -0.536 (inactive) | 4.7e-05 (inactive) | 0.00425 (inactive) | 3.99% (inactive) | 14.2% (inactive)
20 | O=C(COc1ccccc1Cl)OCC(=O)N1CCN(S(=O)(=O)c2ccccc2)CC1 | 270 | 2.6% (inactive) | -0.5% (inactive) | 107 | -107% (inactive) | 119 | -0.438 (inactive) | 7.9e-05 (inactive) | 0.00565 (inactive) | 16.4% (inactive) | 21% (inactive)
21 | CC1(C)Cc2noc(N)c2C(C)(C)N1OC(=O)c1ccco1 | 295 | -6.6% (inactive) | 21.5% (inactive) | 87.2 | -89.1% (inactive) | 88.4 | -0.474 (inactive) | 2.9e-05 (inactive) | 0.00628 (inactive) | 16.2% (inactive) | 23.5% (inactive)
22 | Cc1ccc(O)c(C(=O)c2cc(C#N)c(=O)n(CC3CCCO3)c2)c1 (stereo not drawn) | 449 | -20.3% (inactive) | 33.7% (active) | 70.1 | 82.1% (active) | 53.1 | -0.561 (inactive) | -4.5e-05 (inactive) | 0.00669 (inactive) | 15% (inactive) | 24.8% (inactive)
23 | O=C(CN1CCC(n2nnc3cc(F)ccc32)CC1)Nc1ccc2c(c1)CCC2 | 590 | -57.1% (inactive) | -14.1% (inactive) | 112 | -84.4% (inactive) | 108 | -0.364 (inactive) | -1.5e-05 (inactive) | 0.00687 (inactive) | 14.8% (inactive) | 1.94% (inactive)
24 | COCCn1c(SCC(=O)Nc2nnc(C)s2)nnc1-c1c[nH]c2ccccc12 | 518 | 7.1% (inactive) | -15.6% (inactive) | 114 | -37.4% (inactive) | 113 | -0.505 (inactive) | -0.00026 (inactive) | 0.00466 (inactive) | 5.93% (inactive) | 14.2% (inactive)
25 | COc1ccccc1-c1ccc(Nc2cccc(C(C)=O)c2)nn1 | 319 | -11.3% (inactive) | -0.2% (inactive) | 74.7 | 0.3% (inactive) | 103 | -0.576 (inactive) | -6e-05 (inactive) | 0.00562 (inactive) | 12.1% (inactive) | -36.2% (inactive)
26 | Cc1ccc2nc(NC(=O)C3CCN(S(=O)(=O)c4cccc5nsnc45)CC3)sc2c1 | 540 | 0% (inactive) | -1.9% (inactive) | 105 | 38.3% (inactive) | 100 | -0.414 (inactive) | -9.1e-05 (inactive) | 0.00593 (inactive) | -4.97% (inactive) | -45% (inactive)
27 | Cc1ccccc1NC(=O)c1ccccc1 | 373 | 1.7% (inactive) | 13.2% (inactive) | 104 | -49.6% (inactive) | 110 | -0.469 (inactive) | 2.1e-05 (inactive) | 0.00509 (inactive) | 1.39% (inactive) | -13% (inactive)
28 | CCOC(=O)c1nnn(-c2nonc2NC(C)=O)c1C | 323 | 6.5% (inactive) | -14.1% (inactive) | 98.9 | -39.1% (inactive) | 93.3 | -0.58 (inactive) | -1.6e-05 (inactive) | 0.00665 (inactive) | 17.3% (inactive) | 14% (inactive)

— PubChem BioAssay
